NF-kB expr up = compounds increasing NF-kB expression in human neuronal cells; NF-kB reporter expression; hits give high values; fold change at 12.5 µM; hit rate 1.6% among 190,000; AID 1239; in the data active = fold change above about 3.3
STAT1 act = STAT1 signaling activation. NIH 3T3 STAT1-luciferase reporter, IFN-gamma, luminescence; 100% = IFN-gamma alone, no compound. activation (% of control), % at 5.5 µM. hit rate 2.6% among 200,000. AID 932;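 active = activation above the screen-wide mean activation plus 3 SD, cut at about 130% in these data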;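 also: raw ratio to IFN-gamma control signal so 100% means no change and 0% no light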
FLuc act counter = affects firefly luciferase, flagging false hits in luciferase stimulation screens. ATPlite luciferase biochemical, luminescence, 10 min; 0 = ATP-free wells, 1 = DMSO control. activation factor at 10 µM. 200,000 tested, under 10 active. AID 1027;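 active = luciferase activation factor, scaled between plate controls, of at least 2 with compound at 10 µM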
Target sequence (P08659 whole entry, looked up): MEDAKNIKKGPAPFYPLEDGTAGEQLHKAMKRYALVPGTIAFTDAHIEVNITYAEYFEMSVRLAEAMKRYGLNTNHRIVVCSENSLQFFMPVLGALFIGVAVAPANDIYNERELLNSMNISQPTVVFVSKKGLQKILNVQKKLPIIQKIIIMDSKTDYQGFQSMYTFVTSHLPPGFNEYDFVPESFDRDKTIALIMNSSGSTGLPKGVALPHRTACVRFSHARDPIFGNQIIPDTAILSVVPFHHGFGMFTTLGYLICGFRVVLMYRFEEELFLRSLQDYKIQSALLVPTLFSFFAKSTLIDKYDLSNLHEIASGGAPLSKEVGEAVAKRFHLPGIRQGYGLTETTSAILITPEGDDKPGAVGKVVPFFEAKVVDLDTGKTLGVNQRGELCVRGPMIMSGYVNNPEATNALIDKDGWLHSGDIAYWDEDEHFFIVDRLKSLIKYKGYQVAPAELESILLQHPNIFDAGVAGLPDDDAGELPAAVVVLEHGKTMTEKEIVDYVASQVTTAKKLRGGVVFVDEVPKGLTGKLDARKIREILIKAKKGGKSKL
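Assay system: Luciferase/luciferin detection reagent, cell-free biochemical luciferase assay / Read-out: luciferase activation / Benchmarks: No-ATP low control, compound-free enzyme-plus-ATP high control / Medium: PBS buffer for ATP / Detection: luminescence measurement of luciferase light output / Schedule: 10 min at ambient temperature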
APP 5'UTR act = APP 5'UTR luciferase reporter activation; SH-SY5Y APP 5'UTR luciferase reporter, luminescence; zero percent = DMSO vehicle wells; activation, % at 2 µM; hit rate 1% among 190,000; AID 1276;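 active = activation above a set limit, based on mean plus 3 SD of controls, cut at about 140% in these data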
SDO1 yeast rescue = sdo1-depleted yeast growth rescue. S. cerevisiae sdo1-depleted JHY4D growth rescue, OD600 30 h; hits give high values; pdr5 snq2 efflux-pump mutant strain. z-score at 10 µM. hit rate 0.21% among 140,000;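 active = z-score above 3 at both the 24 hr and the 30 hr optical density reads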;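 also: z-score against mean and SD of all compound wells on the same plate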
FLuc inhib CS = counter-screen for luciferase assay inhibitors: firefly luciferase inhibition; AID 1006; ATPLite firefly luciferase biochemical luminescence, 10 min; inhibition, % at 10 µM; hit rate 1.5% among 200,000; P08659;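 active = inhibition above about 50% when tested at 10 µM, limit read from the data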
Numbers without * were called inactive; / = no result shown. The list is not random: actives were taken first. Their share in the collection is about 4.3%.

SMILES	NF-kB expr up	STAT1 act	FLuc act counter	APP 5'UTR act	SDO1 yeast rescue	FLuc inhib CS
O=C(Cc1ccccc1)Nc1ccc(N2CCCCC2)cc1	4.9*	130*	0.3	185*	/	73*
N/C(=N\OC(=O)c1ccccc1Cl)c1ccccn1	0.88	31	0.1	123	-0.94	93*
Cc1cc(/C=C(\C#N)C(=O)O)c(C)n1C1CC1	1.3	110	1	-18	1.1	4
COc1cccc(C(=O)/C=C/Nc2ccc(S(=O)(=O)Nc3nc(C)cc(C)n3)cc2)c1	1.2	97	1	-9	-0.2	-3
COC(=O)c1ccc(CO/N=C/c2ccc(OC)cc2)o1	4.6*	121	1	11	/	-2
COC(=O)c1cccc(NC(N)=S)c1	1	102	1.1	17	/	-12
Cc1cc(Cl)ccc1Oc1nccc(N(C)C)c1C#N	1.2	106	1	9	-1	-1
c1ccc(Sc2ncnc3c2oc2ccccc23)cc1	2.5	144*	0.9	60	-1.6	6
Nc1nc(-c2ccc(-c3ccccc3)cc2)cs1	7.9*	141*	0.3	179*	/	72*
CC(NC(=O)c1ccc(S(=O)(=O)C(F)F)cc1)c1ccccc1 (configuration not stated)	1.2	105	1.1	5	/	-6
O=C(Nc1cc2c(ccc3ccccc32)oc1=O)C1CCCCC1	1.1	96	1	2	-0.34	-5
CCCCNC(=O)c1cc(-c2ccc(OC)cc2)on1	3.6*	120	0.9	35	-0.54	15
Cc1ccc(C(=O)N2CCC(C)CC2)cc1C	1.4	103	1	-1	0.74	-3
COc1ccccc1NS(=O)(=O)c1cccc(NC(=O)Nc2ccccc2)c1	1.1	97	1.1	-12	-0.22	-8
O=C(Cc1ccc2c(c1)CCCC2)Nc1ccc2ccccc2c1	0.74	118	1	4	-1	-3
COc1ccc2oc(=O)cc(C)c2c1	1.2	96	1	-1	1.7	-3
Cc1cc(OCC(=O)N2CCCCCC2)ccc1[N+](=O)[O-]	1.8	138*	1.1	57	0.52	-8
CCC(C(=O)OCC(=O)Nc1ccc(C(N)=O)cc1)c1ccccc1 (configuration not stated)	0.98	100	1.1	-5	/	-7
Cc1ccn2cc(C(=O)Nc3ccc4c(c3)OCCO4)nc2c1	3	150*	0.3	143*	1.1	73*
Cc1cc(C)c(NC2=NS(=O)(=O)c3ccccc32)c(C)c1	1.2	101	1.1	-22	0.22	-5
O=C1NN(c2ccccc2)C(=O)/C1=C/c1cccs1	1	92	0.6	6	0.73	35
COc1cccc(NC(=O)c2cnsn2)c1	1.4	112	1	-1	0.37	0
Cc1nn(-c2nc3ccccc3s2)c(N)c1-c1ccccc1	7.6*	143*	0.5	122	-0.15	52*
CCOc1ccc(-c2nnc(N)s2)cc1	2	113	0.4	38	0.19	58*
Cc1ccc(C(=O)C2CCNCC2)cc1	0.98	106	1	-8	-0.33	-2
SMILES	NF-kB expr up	STAT1 act	FLuc act counter	APP 5'UTR act	SDO1 yeast rescue	FLuc inhib CS
Oc1ccc(/C=N/Nc2nc(N3CCCC3)nc(N3CCCC3)n2)cc1O	1.1	132*	1	7	/	-2
O=C(Nc1cc2c(cc1Cl)OCCCO2)c1ccc(F)cc1	2.9	145*	0.9	62	-0.11	9
Cc1ccnc(NC(=O)CCCOc2cc(=O)n(C)c3ccccc23)c1	7.6*	113	1	13	0.47	-4
Cc1ccc(N(CC(=O)N/N=C/c2cc(C)n(-c3ccccc3C)c2C)S(C)(=O)=O)cc1	0.96	99	1	-2	0.68	-1
O=C1CN(C(=O)COC(=O)CCSc2ccccc2Cl)c2ccccc2N1	1.2	101	1	9	-0.03	-5
COc1ccccc1C(=O)Nc1ccc2c(c1)OCO2	2.6	132*	0.7	91	0.4	31
O=C(/C=C/N1CCOCC1)c1coc2ccccc12	2.4	136*	0.5	49	0.2	54*
COc1ccccc1-c1nnc2n1N=C(c1ccc(O)c(O)c1)CS2	3.4*	98	1	-95	1.5	0
CN(C)CCCN1C(=O)c2oc3ccc(F)cc3c(=O)c2C1c1cccnc1 (configuration not stated)	0.95	104	1	2	0	-3
Cc1ccc2nc(-c3ccc(SCC(=O)N4CCc5ccccc54)nc3)[nH]c2c1	1.3	131*	0.2	134	-1.8	78*
COc1ccc2c(c1)CCc1c(C(=O)NCC(C)C)noc1-2	6.3*	122	0.5	178*	/	49
CN(C)C(=O)c1nc2ccc(Cl)cn2c1CNCc1ccccc1OC(F)(F)F	/	104	1	-1	/	-3
CCCNC(=O)c1noc2c1CCc1cc(OC)ccc1-2	6.1*	110	0.2	160*	/	78*
Cc1ccc(C(=O)Nc2ccc3nccnc3c2)cc1	8.4*	93	0.1	145*	1.9	89*
COc1cc(C=O)ccc1OCCCCOc1ccccc1[N+](=O)[O-]	1.1	99	1	-15	-0.08	3
Cc1ccc2c(CC(=O)N3CCc4ccccc43)coc2c1	2.7	138*	0.7	119	-1.1	34
C=CCOc1ccc(C(=O)NC2CCCCC2)cc1	2.1	132*	0.8	23	0.11	24
C/C(NC(=O)c1cccs1)=C1\C(=O)C[C@@H]2[C@H]1C2(C)C	2	130*	0.9	37	-2	8
COc1ccc(-c2nc(NC(=O)c3n[nH]c(=O)c4ccccc34)sc2C)cc1	1.5	106	1.1	-16	1.2	-7
COC(=O)c1ccc(Oc2c(Cl)cccc2[N+](=O)[O-])cc1	1.1	104	1	-11	-0.53	-5
CCN(CC)CCn1c2ccccc2c2cnc(N)c(C#N)c21	0.89	176*	1.1	-19	-1.8	-6
Cc1ccc(C2=N/C(=C/c3cccs3)C(=O)N2Nc2ccccc2)cc1	1.1	96	1	/	-2	2
Cc1cc(C)cc(NC(=S)N2CCC(N(C)CC3CCCO3)CC2)c1 (configuration not stated)	1	98	1.1	9	/	-5
O=C(COC(=O)C1(c2ccccc2F)CCCC1)N1CCOCC1	1.1	105	1	7	-0.37	3
COc1ccc(-c2cc(-c3cc(F)ccc3O)[nH]n2)cc1OC	2.9	106	1	136*	-2.3	-1
C=CCc1ccc(OCc2ccc(C(=O)OC)o2)c(OC)c1	3.4*	125	0.6	4	-0.46	43
COc1ccc(-c2[nH]c(-c3ccc(C)cc3)nc2SCC(=O)Nc2nccs2)cc1	0.81	96	1	4	-1.3	0
COc1cccc(NC(=O)c2csc3c2CCCC3)c1	1	145*	0.8	75	/	22

Screening data: PubChem BioAssay, several laboratories
